Molecules are shown by their SMILES. Calls of active or inactive are those of the source. The calls are words filed in the database; no cut-off is given here.

Data set [1] is filed under the species Danio rerio. The data set is described as follows: Psychostimulant activity in zebrafish assessed as increase in high intensity light-induced motor response at < 10 uM by photomotor response assay. In kind it is functional, organism-based. The method in brief: (§1)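 Zebrafish embryos were raised in E3 medium buffered with 10 mM HEPES, in the dark at 28 °C. At 28 hpf, 8–10 per well went into 96-well plates, held dark at 25 °C for chemical treatment. For each well, 1000 video frames were recorded at 33 fps, with light stimuli. A motion index was computed from frame-to-frame pixel-intensity differences. Q1 and Q3 of this index over seven time periods gave fourteen pseudo z-scores versus control wells.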

The species named for data set [2] is Danio rerio. The data set is described as follows: Anxiolytic activity in zebrafish assessed as decrease in high intensity light-induced motor behavior at <10 uM by photomotor response assay. Type of data set: functional, organism-based. The method in brief:
(§2)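 Embryos raised in HEPES (10 mM)-buffered E3 in the dark at 28 °C, then distributed at 28 hpf in groups of 8–10 per well of 96-well plates in E3 and held in the dark at 25 °C for chemical exposure. Light pulses were delivered while 1000 video frames were recorded at 33 fps. Motion index quartiles (Q1, Q3) in seven time periods were converted to pseudo z-scores against control wells.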

For data set [3], the species on record is Danio rerio. As to the kind of experiment: Modulation of neurological behavior in zebrafish assessed as effect on touch response by high-throughput screening. In kind it is functional, organism-based. The method in brief:
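Zebrafish embryos were raised in E3 medium buffered with 10 mM HEPES, in the dark at 28 °C. At 28 hpf, groups of 8–10 were placed in 96-well plates, then kept dark at 25 °C during chemical treatment. After the photomotor assay, each animal was touched with a fine plastic probe and observed under a dissecting microscope. Wells were scored normal, toxic, sedative (no touch response but healthy heartbeat and circulation) or other.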

Data set [4] is filed under the species Danio rerio. The data set is described as follows: Psychostimulant activity in zebrafish assessed as increase in high intensity light-induced motor response at 10 to 100 uM by photomotor response assay. Type of data set: functional, organism-based. The method in brief:
as §1

Data set [5] can be described thus: Inhibition of MAO by plate-reader assay.
Data set [6] is described as follows: Ratio of pargyline IC50 to compound IC50 for MAO.
The species entered for data set [7] is Danio rerio. As to the kind of experiment: Anxiolytic activity in zebrafish assessed as decrease in high intensity light-induced motor behavior at 10 to 100 uM by photomotor response assay. Type of data set: functional, organism-based. The essentials:
as §2

Data set [8] has as its target Acetylcholinesterase (Danio rerio, UniProt Q9DDE3). The data set is described as follows: Inhibition of AChE in zebrafish embryo.
Data set [9] deals with T1, Acetylcholinesterase (Homo sapiens, UniProt P22303). The data set is described as follows: Inhibition of AChE at 10 uM.
Data set [10] is filed under the species Danio rerio. As to the kind of experiment: Toxicity in zebrafish assessed as mortality at 100 uM. Particulars: in vivo. Type of data set: organism-based. The method in brief:
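Embryos were treated in 96-well plates, 8–10 per well, then scored after the photomotor assay under a dissecting microscope. Scoring covered developmental retardation, morphological defects, heart morphology, rate and circulation, response to touch with a fine plastic probe, and overall appearance. Wells were classed as normal, toxic, sedative or other.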

The species entered for data set [11] is Danio rerio. As to the kind of experiment: Modulation of neurological behavior in zebrafish assessed as prolongation of high intensity light-induced motor response at 10 to 100 uM by photomotor response assay. In kind it is functional, organism-based. The method in brief: as §1
Data set [12] is described as follows: Inhibition of MAO at 10 uM by plate-reader assay.
The target in data set [13] is T1, Acetylcholinesterase. The data set is described as follows: Inhibition of AChE.
For data set [14], the species on record is Danio rerio. The data set is described as follows: Modulation of neurological behavior in zebrafish assessed as robist increase in high intensity light-induced motor response at 10 to 100 uM by photomotor response assay. In kind it is functional, organism-based. The method in brief: as §2
The species entered for data set [15] is Danio rerio. As to the kind of experiment: Modulation of neurological behavior in zebrafish assessed as robist increase in high intensity light-induced motor response at < 10 uM by photomotor response assay. Type of data set: functional, organism-based. The method in brief: as §2
The species named for data set [16] is Danio rerio. As to the kind of experiment: Modulation of neurological behavior in zebrafish assessed as prolongation of high intensity light-induced motor response at < 10 uM by photomotor response assay. Type of data set: functional, organism-based. The essentials:
as §1

T1 sequence (P22303 whole entry): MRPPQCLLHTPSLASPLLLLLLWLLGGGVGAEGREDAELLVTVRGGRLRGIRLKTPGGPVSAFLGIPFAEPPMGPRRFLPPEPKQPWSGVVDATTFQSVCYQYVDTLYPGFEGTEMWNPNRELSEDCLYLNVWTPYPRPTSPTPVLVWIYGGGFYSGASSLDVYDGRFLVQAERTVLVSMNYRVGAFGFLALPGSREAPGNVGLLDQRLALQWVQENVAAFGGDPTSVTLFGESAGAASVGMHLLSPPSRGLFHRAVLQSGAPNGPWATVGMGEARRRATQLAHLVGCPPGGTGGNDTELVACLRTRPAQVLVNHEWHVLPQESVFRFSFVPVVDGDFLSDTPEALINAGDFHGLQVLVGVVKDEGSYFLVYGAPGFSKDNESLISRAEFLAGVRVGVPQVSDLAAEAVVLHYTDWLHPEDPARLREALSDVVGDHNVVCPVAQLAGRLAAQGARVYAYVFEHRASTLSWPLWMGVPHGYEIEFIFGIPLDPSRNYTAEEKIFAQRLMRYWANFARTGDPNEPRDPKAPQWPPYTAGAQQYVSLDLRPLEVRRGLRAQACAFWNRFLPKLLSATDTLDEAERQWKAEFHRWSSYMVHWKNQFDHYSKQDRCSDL
Sequence of Acetylcholinesterase (Danio rerio, UniProt Q9DDE3) (Q9DDE3 whole entry): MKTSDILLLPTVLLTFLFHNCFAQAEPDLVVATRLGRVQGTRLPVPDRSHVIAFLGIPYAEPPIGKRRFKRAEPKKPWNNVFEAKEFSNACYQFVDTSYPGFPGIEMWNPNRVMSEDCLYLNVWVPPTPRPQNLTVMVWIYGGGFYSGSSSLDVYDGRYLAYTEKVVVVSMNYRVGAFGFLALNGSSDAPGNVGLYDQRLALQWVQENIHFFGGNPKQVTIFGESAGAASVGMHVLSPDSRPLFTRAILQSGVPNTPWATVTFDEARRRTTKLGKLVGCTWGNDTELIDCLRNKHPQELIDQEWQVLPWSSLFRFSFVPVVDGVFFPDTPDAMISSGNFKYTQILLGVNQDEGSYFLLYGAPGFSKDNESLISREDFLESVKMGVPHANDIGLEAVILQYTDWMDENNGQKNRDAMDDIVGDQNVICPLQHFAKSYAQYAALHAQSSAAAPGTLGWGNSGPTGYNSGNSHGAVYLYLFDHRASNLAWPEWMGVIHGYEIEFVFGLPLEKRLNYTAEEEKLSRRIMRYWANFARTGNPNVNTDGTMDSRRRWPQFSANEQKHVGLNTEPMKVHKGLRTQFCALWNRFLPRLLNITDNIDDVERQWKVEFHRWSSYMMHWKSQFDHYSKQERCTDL

Regarding `CC(C)NCC(O)c1ccc(O)c(O)c1` (centres undefined), the outcome in the data set filed under Danio rerio [1] and in the data set filed under Danio rerio [2] was inactive. Further, the result in the data set listed under Danio rerio [3] and in the data set listed under Danio rerio [4] was Active.
As for `O=C(Oc1ccc2c3c(c(=O)oc2c1)CCCC3)c1ccccc1`, in the data set filed under Danio rerio [3], the outcome was Active.
One may read the IC50 as the concentration that inhibits the measured activity by half. Low values mean greater potency in that assay, high ones weaker potency in that assay. In [5], `CC(C)(C)OC(=O)NCCC(=O)Oc1cc2oc(=O)c3c(c2cc1Cl)CCCC3` came in with an IC50 of 10000 nM. Further, the Ratio IC50 in data set [6] worked out at 100.
`CC(C)(C)OC(=O)NCC(=O)Oc1cc2oc(=O)c3c(c2cc1Cl)CCC3` returned an IC50 in data set [5] of 500 nM. Also, the Ratio IC50 in data set [6] is 100.
As a reminder, the inhibition is the percentage by which the read-out fell short of the control. On to `CN1C(=O)CN=C(c2ccccc2)c2cc(Cl)ccc21`, for which, in the data set listed under Danio rerio [7], the inhibition result was “Active”. Moreover, the inhibition entry in the data set filed under Danio rerio [2] was “inactive”. For the same molecule, the outcome in the data set listed under Danio rerio [3] was Active.
As for `O=C1c2ccccc2-c2nc3ncnn3c(-c3ccccc3Cl)c21`, the IC50 on Acetylcholinesterase [8] was 500 nM. Besides, the inhibition result on Acetylcholinesterase [9] was “inactive”. Moreover, the outcome in the data set filed under Danio rerio [3] was Active.
Turning to `C[C@]12CC[C@H](O)C[C@H]1CC[C@@H]1[C@@H]2CC[C@]2(C)[C@@H](C3=CC(=O)OC3)CC[C@]12O` [DIGITOXIGENIN], the result in the data set filed under Danio rerio [3] was Active. The Activity result in the data set filed under Danio rerio [10] is given as “Toxic”.
Consider `C[n+]1ccccc1C=NO`, for which the result in the data set listed under Danio rerio [11] was Active.
For the molecule `CC(=O)CC(c1ccccc1)c1c(O)c2ccccc2oc1=O` (centres undefined), in [12], the inhibition result is “inactive”. In addition, the outcome in the data set listed under Danio rerio [3] was Active.
Consider `CC(C)(C)OC(=O)NCCC(=O)Oc1cc2oc(=O)c3c(c2cc1Cl)CCC3`, for which, in [5], the IC50 was 1000 nM. Moreover, the Ratio IC50 in [6] came out at 100.
On Acetylcholinesterase [13], `O=C(CCCN1C(=O)c2ccccc2C1=O)N1CCCCCC1` returned an IC50 of 500 nM. Moreover, the result in the data set listed under Danio rerio [3] was Active.
Turning to `O=[N+]([O-])c1ccc2nc(N3CCNCC3)ccc2c1`, the result in the data set listed under Danio rerio [14] and in the data set filed under Danio rerio [3] was Active. Further, the result in the data set filed under Danio rerio [15] was inactive.
Turning to `COC(=O)c1ccc(COc2cc(C)ccc2C(=O)Oc2ccc3c4c(c(=O)oc3c2)CCCC4)o1`, the Ratio IC50 in data set [6] turned out to be 100.
Regarding `CNC(=O)Oc1ccc2c(c1)[C@]1(C)CCN(C)[C@@H]1N2C`, the result in the data set filed under Danio rerio [3] was Active.
In the case of `CN1CCc2cccc3c2[C@H]1Cc1ccc(O)c(O)c1-3`, the result in the data set listed under Danio rerio [11] and in the data set listed under Danio rerio [3] was Active. Also, the outcome in the data set filed under Danio rerio [16] was inactive.
`CNC[C@H](O)c1ccc(O)c(O)c1`: the outcome in the data set filed under Danio rerio [3] was Active.
Turning to `CN1[C@@H]2CC[C@H]1C[C@@H](OC(=O)C(CO)c1ccccc1)C2` (some centres undefined), in the data set listed under Danio rerio [11], the result was Active.
As for `C#CCN(C)Cc1ccccc1`, the outcome in the data set listed under Danio rerio [3] was Active.
Consider `Cc1cc2c(OCC(CNC(C)(C)C)OC(=O)c3ccccc3)cccc2[nH]1` (centres undefined), for which the result in the data set filed under Danio rerio [11] was Active.
In data set [12], `O=C(CNC(=O)OCc1ccccc1)Oc1cc2oc(=O)c3c(c2cc1Cl)CCC3` gave an inhibition of 0%. The Ratio IC50 in [6] worked out at 100.
Consider `CC(C)(C)NCC(O)c1cc(Cl)c(N)c(Cl)c1` (centres undefined), for which, in the data set listed under Danio rerio [3], the outcome was Active.

Source of the values: ChEMBL document CHEMBL1212809, “Rapid behavior-based identification of neuroactive small molecules in the zebrafish” (Nat Chem Biol, 2010).
